Here are results for 9 molecules from ChEMBL document CHEMBL4616681, “Discovery of 3-Pyridyl Isoindolin-1-one Derivatives as Potent, Selective, and Orally Active Aldosterone Synthase (CYP11B2) Inhibitors” (J Med Chem, 2020).

For data set [1], the target named is T1, Cytochrome P450 11B2, mitochondrial (Homo sapiens, UniProt P19099).
T1 sequence (P19099 whole entry): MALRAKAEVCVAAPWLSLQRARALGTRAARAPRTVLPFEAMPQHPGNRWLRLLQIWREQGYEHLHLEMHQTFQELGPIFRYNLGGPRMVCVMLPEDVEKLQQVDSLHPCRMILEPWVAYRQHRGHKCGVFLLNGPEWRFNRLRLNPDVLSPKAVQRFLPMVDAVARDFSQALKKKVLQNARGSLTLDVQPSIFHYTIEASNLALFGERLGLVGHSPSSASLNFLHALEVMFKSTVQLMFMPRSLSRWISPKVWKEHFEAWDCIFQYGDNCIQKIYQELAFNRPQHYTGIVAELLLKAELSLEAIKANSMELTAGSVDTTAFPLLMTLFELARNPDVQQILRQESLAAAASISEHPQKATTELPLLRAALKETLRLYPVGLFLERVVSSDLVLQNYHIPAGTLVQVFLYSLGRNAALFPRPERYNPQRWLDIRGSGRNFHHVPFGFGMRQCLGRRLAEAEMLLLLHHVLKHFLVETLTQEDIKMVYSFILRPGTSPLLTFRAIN
The data set is described as follows: Inhibition of human CYP11B2 expressed in human renal leiomyoblastoma cells harboring FDXR/FDX using 1-deoxycorticosterone as substrate by HTRF assay. It is filed as cell-based. Put shortly: (§1)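 Cells with endogenous FDXR/FDX and no detectable CYP11B activity, stably transfected (CMV promoter, neomycin selection, G-418 400 µg/mL) with CYP11B1 or CYP11B2 of the named species. Assayed in DMEM/F12 with 2.5% charcoal-treated FCS. Substrate 1 µM 11-deoxycorticosterone (B2) or 11-deoxycortisol (B1), 16 hr. Aldosterone or cortisol in supernatant measured by HTRF. IC50 from 4-parameter MMF fit; selectivity factor is the B1/B2 IC50 ratio.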
Background: TR-FRET usually uses a lanthanide donor and a delayed reading to cut background.

In data set [2] the target is T2, Cytochrome P450 11B1, mitochondrial (Homo sapiens, UniProt P15538).
T2 sequence (P15538 whole entry): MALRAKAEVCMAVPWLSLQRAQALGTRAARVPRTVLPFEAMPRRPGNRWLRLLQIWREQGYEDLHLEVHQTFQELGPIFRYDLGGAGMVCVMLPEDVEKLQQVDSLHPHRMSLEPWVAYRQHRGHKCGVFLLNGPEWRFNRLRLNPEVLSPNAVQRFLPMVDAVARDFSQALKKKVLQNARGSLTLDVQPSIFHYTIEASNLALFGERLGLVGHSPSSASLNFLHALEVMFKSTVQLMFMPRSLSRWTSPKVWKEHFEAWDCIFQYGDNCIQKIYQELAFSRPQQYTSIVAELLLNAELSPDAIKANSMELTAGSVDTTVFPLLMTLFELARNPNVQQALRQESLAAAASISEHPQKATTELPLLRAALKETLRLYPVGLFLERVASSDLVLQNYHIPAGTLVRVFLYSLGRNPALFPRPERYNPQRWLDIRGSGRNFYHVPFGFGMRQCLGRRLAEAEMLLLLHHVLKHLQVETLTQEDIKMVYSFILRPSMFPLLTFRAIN
The experiment in a line: Inhibition of human CYP11B1 expressed in human renal leiomyoblastoma cells harboring FDXR/FDX using 1-deoxycortisol as substrate by HTRF assay. The class given is ADME, cell-based. Put shortly: as §1

Data set [3] in a line: Selectivity ratio of IC50 for human CYP11B1 expressed in human renal leiomyoblastoma cells harboring FDXR/FDX to IC50 for human CYP11B2 expressed in human renal leiomyoblastoma cells harboring FDXR/FDX. The class given is cell-based. Put shortly:
as §1

The nature of data set [4]: Intrinsic clearance in human liver microsomes preincubated for 10 mins followed by NADPH regenerating system addition and measured up to 30 mins by LC/MS-MS analysis. The class given is ADME, Microsome. Particulars: read-out: CLH. The method in brief: (§2)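 Liver microsomes at 0.5 mg protein/mL in 100 mM potassium phosphate, pH 7.4. Compound preincubated 10 min at 37 °C. Intrinsic clearance scaled using the well-stirred liver model.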
For orientation: Liver microsomes are vesicles of endoplasmic reticulum, rich in cytochrome P450 enzymes.

Data set [5] is described as follows: Intrinsic clearance in mouse liver microsomes preincubated for 10 mins followed by NADPH regenerating system addition and measured up to 30 mins by LC/MS-MS analysis. The class given is ADME, Microsome. The method in brief:
as §2

A short description of data set [6]: Octanol-water distribution coefficient, log D of the compound by carrier-mediated distribution system. It is filed as physicochemical.
Data set [7] is described as follows: Permeability of the compound measured at 18 hrs by PAMPA. The class given is ADME. To be noted: read-out: permeability. The method in brief:
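PAMPA sandwich format. Donor: compound diluted to 150 μM (DMSO <2%) in 0.05 M MOPSO pH 6.5 with 0.5% glycocholic acid. Acceptor: 0.05 M MOPSO pH 6.5. Membrane of 10% egg lecithin with 0.5% cholesterol in dodecane. Donor measured at start; acceptor and donor measured at ~18 hr.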
In general terms: PAMPA measures passive passage across an artificial lipid membrane.

Data set [8] in a line: Solubility of the compound in phosphate buffer at pH 6.5 shaken for 2 hrs followed by overnight incubation. It is filed as physicochemical. Put shortly: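 Lyophilisation solubility assay run in duplicate from 10 mM DMSO stock. DMSO evaporated and residue redissolved in 0.05 M phosphate, pH 6.5. Stirred 1 hr, shaken 2 hr, left overnight, then filtered. Filtrate and a 1/10 dilution analysed by HPLC-UV against a four-point calibration.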

Data set [9] can be described thus: Inhibition of cynomolgus monkey CYP11B2 expressed in human G401 cells using 1-deoxycorticosterone as substrate by HTRF assay. The class given is cell-based, Macaca fascicularis. To be noted: g-401. Put shortly:
as §1

Data set [10] in a line: Selectivity ratio of IC50 for cynomolgus monkey CYP11B1 expressed in human G401 cells to IC50 for cynomolgus monkey CYP11B2 expressed in human G401 cells. The class given is cell-based. Put shortly: as §1
Data set [11] in a line: Plasma clearance in Wister-Han rat at 1 mg/kg, iv administered as single dose by LC/MS-MS analysis. The class given is ADME, organism-based. Particulars: Wistar-Han. Put shortly: (§3)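 Male Wistar-Han rats, single dose. IV 1 mg/kg, compound at 0.5 mg/mL in NMP:saline 30/70 (v/v). Oral 3 mg/kg, 0.25 mg/mL in 2% Klucel with 0.1% Polysorbate 80. Three rats per time point. Heparinized blood taken at eight (iv) or seven (po) time points, plasma stored at -20 °C. Plasma levels by LC/MS-MS. Non-compartmental analysis.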

Data set [12] can be described thus: AUC (0 to infinity) in Wister-Han rat at 3 mg/kg, po administered as single dose by LC/MS-MS analysis. Set-up: dose 3 mg/kg, route oral, time infinity. Particulars: Wistar-Han, in vivo. It is filed as ADME, organism-based. Put shortly:
as §3

The nature of data set [13]: Oral bioavailability in Wister-Han rat at 3 mg/kg administered as single dose by LC/MS-MS analysis. It is filed as ADME, organism-based. Particulars: Wistar-Han, in vivo. Put shortly: as §3
Data set [14] can be described thus: Intrinsic clearance in rat liver microsomes preincubated for 10 mins followed by NADPH regenerating system addition and measured up to 30 mins by LC/MS-MS analysis. The class given is ADME, Microsome. Put shortly: as §2

Converted amounts (≈) assume the structure as drawn. A value given as a limit tells only on which side of the number the result lay.

Take `O=C1c2ccc(Cl)cc2CCN1c1cccnc1`: the IC50 in data set [1] was found to be 61 nM; in data set [2] it was 5000 nM. The Ratio IC50 in data set [3] is 82. The predicted hepatic clearance in [4] was below 3.5 mL/min/kg. In data set [5], the predicted hepatic clearance (CLH) is below 20.2 mL/min/kg. This molecule had a logD in data set [6] of 2.25.
Take `N#Cc1ccc2c(c1)CN(c1cccnc1)C2=O`: the results for the IC50 in data set [1] and in data set [2] were 232 nM and 15500 nM, respectively. Moreover, in data set [3], the Ratio IC50 is 67. Moreover, the predicted hepatic clearance in data set [4] was 8.7 mL/min/kg. In addition, the predicted hepatic clearance (CLH) in [5] is 45.6 mL/min/kg. The molecule further showed a logD in data set [6] of 1.35.
As to `CC1(C)c2cc(Cl)ccc2C(=O)N1c1cncc(OC2CN(C(=O)c3ncccc3Cl)C2)c1`, the IC50 worked out at 5 nM in data set [1] and 0.5 nM in [9]. Moreover, the Ratio IC50 in data set [3] was found to be 174; in data set [10], 1120. Besides, in data set [7], the Papp at 18 h came out at 3.32 ×10⁻⁶ cm/s. The molecule also showed a solubility at 2 h in data set [8] of 20 µg/mL (≈ 41.4 µM). This molecule also yielded a clearance in data set [11] of 3.1 mL/min/kg. In addition, the AUC(0-inf) in data set [12] was 10800 ng·h/mL. In data set [13], this molecule showed a bioavailability of 58%.
As for `Cc1ccncc1C(=O)N1CC(Oc2cncc(N3C(=O)c4ccc(Cl)cc4C3(C)C)c2)C1`, the IC50 in data set [1] turned out to be 4 nM; in [9] it was 0.9 nM. Besides, the Ratio IC50 came to 553 in [3] and 1770 in data set [10]. For the same molecule, the Papp at 18 h in data set [7] came to 5.4 ×10⁻⁶ cm/s. This molecule also yielded a solubility at 2 h in data set [8] of 290 µg/mL (≈ 626 µM). Also, the predicted hepatic clearance (CLH) in data set [14] was 10.4 mL/min/kg. Besides, the clearance in [11] was found to be 15.8 mL/min/kg. The same molecule gave an AUC(0-inf) in [12] of 1020 ng·h/mL. Also, the bioavailability in data set [13] stood at 40%.
Take `CCC(=O)N[C@@H]1CCCc2c1cncc2N1Cc2cc(Cl)ccc2C1=O`: the figures for the IC50 in data set [1] and in [2] were 28 nM and 5210 nM, respectively. The Ratio IC50 in data set [3] turned out to be 186. The predicted hepatic clearance in [4] is below 3.5 mL/min/kg. The predicted hepatic clearance (CLH) in data set [5] was below 20.2 mL/min/kg. Besides, the logD in data set [6] is 2.14. In addition, in [7], the Papp at 18 h was found to be 3.63 ×10⁻⁶ cm/s. For the same molecule, in data set [8], the solubility at 2 h is above 460 µg/mL.
With `Cn1cc(C(=O)N2CC(Oc3cncc(N4C(=O)c5ccc(Cl)cc5C4(C)C)c3)C2)cn1`, the IC50 in data set [1] came out at 0.5 nM. In data set [3], the Ratio IC50 worked out at 4160. Also, in data set [7], the Papp at 18 h is 3.45 ×10⁻⁶ cm/s. In data set [8], this molecule had a solubility at 2 h of 310 µg/mL (≈ 686 µM). The predicted hepatic clearance (CLH) in data set [14] is 6.4 mL/min/kg. Moreover, the clearance in data set [11] was 3.8 mL/min/kg. The AUC(0-inf) in data set [12] came out at 7880 ng·h/mL. In addition, in data set [13], the bioavailability came out at 60%.
`O=C1c2ccc(Cl)cc2CN1c1cccnc1`: the IC50 is 179 nM in data set [1] and 10700 nM in data set [2]. In addition, the Ratio IC50 in data set [3] stood at 60. For the same molecule, the predicted hepatic clearance in data set [4] was 12.8 mL/min/kg. Further, in data set [5], the predicted hepatic clearance (CLH) is 76.5 mL/min/kg. This molecule returned a logD in data set [6] of 2.52.
Take `CC1(C)c2cc(Cl)ccc2C(=O)N1c1cncc(N2CCN(S(C)(=O)=O)CC2)c1`: the IC50 in data set [1] worked out at 2 nM; in data set [9], 0.2 nM. Also, the Ratio IC50 in data set [3] came to 146; in data set [10] it was 170. Moreover, the Papp at 18 h in data set [7] was 6.03 ×10⁻⁶ cm/s. Also, the solubility at 2 h in data set [8] was found to be 91 µg/mL (≈ 209 µM). In addition, the predicted hepatic clearance (CLH) in data set [14] is 16.8 mL/min/kg. Further, in data set [11], the clearance amounted to 16.6 mL/min/kg. In data set [12], this molecule came in with an AUC(0-inf) of 1640 ng·h/mL. This molecule also came in with a bioavailability in data set [13] of 54%.
As for `CCS(=O)(=O)N1CCC(c2cncc(N3C(=O)c4ccc(Cl)cc4C3(C)C)c2)CC1`, the IC50 is 3 nM in data set [1] and 0.4 nM in data set [9]. The results for the Ratio IC50 in data set [3] and in [10] were 106 and 430, respectively. In data set [7], the Papp at 18 h was 4.01 ×10⁻⁶ cm/s. For the same molecule, the solubility at 2 h in data set [8] was 39 µg/mL (≈ 87.1 µM). In data set [14], the predicted hepatic clearance (CLH) was 35.1 mL/min/kg. The same molecule returned a clearance in [11] of 29.7 mL/min/kg. In data set [12], this molecule displayed an AUC(0-inf) of 1460 ng·h/mL. The molecule further yielded a bioavailability in data set [13] of 87%.

A word on the IC50: it is the concentration at which inhibition is half-maximal. What is called logD is the decadic logarithm of the distribution of all forms, ionised or not, between an organic phase and buffer at a given pH. The solubility is the concentration that dissolves in the medium under given conditions. For orientation: clearance means the volume of plasma or blood freed of the substance per unit of time. One may read the AUC(0-inf) as total exposure, with the tail of the curve extrapolated. The term bioavailability denotes dose-corrected exposure relative to a reference, in per cent.
